# Screening results: PubChem, several laboratories
# Insulin prom inh: inhibitors of insulin promoter-driven GFP, primary screen, imaging, TRM-6 cells (human fetal islet line), eGFP reporter, cell count | reporter expression induced with tamoxifen | AID 1273, 2008 | inhibition, % at 2 µM | 130,000 tested, 0.9% active;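 active = inhibition above the mean plus 3 SD, with well images judged a real hit on visual review, cut at about 60% in these data, passing the limit was not always enough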
# bCat nuc transl: modulators of beta-catenin nuclear translocation, primary screen, imaging, HeLa cells, immunofluorescence, high-content; AID 1665, 2009; 190,000 tested, 0.3% active; nuclear translocation activity, % at 5 µM;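 active = nuclear translocation activity above 50% at 5 µM, with a well cell count of 50 or more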;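 also: per-cell ratio of nuclear to cytoplasmic median beta-catenin stain intensity; plate controls were DMSO negative control for no effect and GSK-3 inhibitor IX positive control for full effect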
#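 Technique: fluorescence imaging of beta-catenin antibody stain plus DAPI / Material: human HeLa cell line / Incubation: compound treatment 24 h, 37°C, 5% CO2 / Read-out basis: % activation of per-cell nuclear versus cytoplasmic median beta-catenin signal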
# MT stabilize HCS: microtubule stabilizers in HeLa cells, primary screen, imaging, high-content imaging. % tubulin-high responders, % at 10 µM. AID 2205, 2009. HeLa tubulin immunostaining HCS, 24 h; share of cells brighter than vehicle mean+2SD. 200,000 tested, 0.83% active;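 active = plate Z-score above 3 for both tubulin-high and condensed-nucleus cell shares, with cell loss under 80%, at 10 µM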;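 also: anti alpha tubulin signal scored within the nucleus-defined area of each cell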
# HSV augment: enhancers of HSV replication in host cells, fold increase, host cell viability. HSV replication augmentation in cells. maximum fold increase. 220,000 tested, 0.005% active; in the data active = maximum fold increase above about 1.5; tested in PC3 cells
# ROMK mod: ROMK potassium channel modulators, primary screen, cell-based, thallium flux, MLSMR library; Tet-inducible ROMK, thallium flux fluorescence; actives lie on both sides; B-score at 10 µM; AID 1918, 2009; 130,000 tested, 2% active;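 active = signal ratio slope over the read window, or its plate-corrected B-score, at least 3 SD from the plate mean, either direction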;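 also: B-score of the F/F0 ratio slope over 7 to 12 s after thallium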
# Target sequence (P48048 whole entry, looked up): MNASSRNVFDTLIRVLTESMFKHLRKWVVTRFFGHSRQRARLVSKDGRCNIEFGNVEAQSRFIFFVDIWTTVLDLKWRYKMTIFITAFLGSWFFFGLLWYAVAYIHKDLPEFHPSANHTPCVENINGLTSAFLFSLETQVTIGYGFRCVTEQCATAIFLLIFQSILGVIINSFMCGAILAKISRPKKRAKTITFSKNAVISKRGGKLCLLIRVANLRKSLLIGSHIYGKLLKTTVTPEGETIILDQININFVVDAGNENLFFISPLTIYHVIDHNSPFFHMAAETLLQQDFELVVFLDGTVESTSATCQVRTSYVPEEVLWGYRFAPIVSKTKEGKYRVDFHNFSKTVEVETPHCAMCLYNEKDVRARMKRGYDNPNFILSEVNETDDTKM
# Starred values were filed as active, the others as inactive; i = inactive; x = not tested or not shown. Most compounds without a hit are left out; they make up all but 2.4% or so of the library.
SMILES,Insulin prom inh,bCat nuc transl,MT stabilize HCS,HSV augment,ROMK mod
O=C(c1cn(-c2ccccc2)nc1-c1ccccc1)N1CCN(c2ccccn2)CC1,-65,-4,36*,i,-0.37
COc1ccc(OCC2CCCN(Cc3nc(CC4CC4)no3)C2)cc1 (stereo unspecified),x,0,x,i,-0.63
CC1CCCC(C)N1C(=O)COC(=O)c1ccc2c(c1)OCO2 (stereo unspecified),x,-2,4,i,-0.97
COc1cc2c(cc1OC)CN(C(C)C(=O)N1CCc3ccccc31)CC2 (stereo unspecified),15,x,47*,i,0.75
COC(=O)CSc1cc(C(=O)c2nccn2C)c2ccccc2n1,-35,-4,1,i,x
CCn1c(N)c(C(=O)NC)sc1=S,-33,x,2,i,0.23
O=C(CN1CCN(c2ccccc2)CC1)Nc1ccccc1Cl,-11,-4,5,i,0.0028
O=C1CSC(c2cccnc2)N1c1ccccc1 (stereo unspecified),x,-3,x,i,x
C(=C\c1ccccc1)/CSc1nnc(-c2cnccn2)n1Cc1ccco1,42,56*,5,i,x
CCOC(=O)N1CCC(n2c(SCC(=O)NCc3ccccc3)nc3ccccc3c2=O)CC1,x,-3,6,i,0.21
CSc1ccccc1NC(=O)CN1CCCCC1,-43,4,3,x,-0.32
CN(C)c1nc(Cl)nc(NCCOc2ccccc2)n1,66*,0,4,i,0.8
COc1cc(NS(=O)(=O)c2ccc(C)cc2C)cc(OC)c1OC,x,7,22*,i,-2.1
Cc1ccccc1NS(=O)(=O)c1ccc(N2CCCC2=O)cc1,-3,100*,37*,i,x
CCOC(=O)c1c2ccc(OCC(=O)N/N=C/c3ccccc3C(F)(F)F)cc2n2ccccc12,0,-7,33*,i,-1.6
CCOc1ccccc1N1CC(O)=C(c2nc3ccccc3s2)C1=N,-146,10,28*,i,1.1
O=C(CCSc1nnc(-c2ccncc2)o1)Nc1cccc2ccccc12,0,x,3,i,x
CC1CCc2c(sc3ncnc(N4CCN(S(=O)(=O)c5cccc6nonc56)CC4)c23)C1 (stereo unspecified),29,x,2,x,-0.53
CS(=O)(=O)N1CCN(c2ncccn2)CC1,83*,0,4,i,x
Clc1ccc2[nH]c3c(c2c1)CCc1cn[nH]c1-3,-22,13,16*,i,x
CCOC(=O)N1CCC(N2CCN(S(=O)(=O)c3ccc(C)cc3)CC2)CC1,67*,4,2,i,-0.048
CC(=O)Nc1ccccc1NC(=O)CN(C)S(=O)(=O)c1ccc(C)cc1,23,x,2,i,x
CC(=O)NC1=NN(C(C)=O)C(c2ccc(C)cc2)S1 (stereo unspecified),x,-1,3,i,x
Cc1ccc(-c2csc(NC(=O)C3=NN(c4ccccc4)C(=O)CC3)n2)cc1,-23,0,2,i,0.041
C=C(C)COc1ccc(-c2n[nH]c(C)c2-c2ccc(OC)cc2)c(O)c1,34,6,30*,i,x
SMILES,Insulin prom inh,bCat nuc transl,MT stabilize HCS,HSV augment,ROMK mod
O=C1N/C(=N\N=C\c2cccs2)SC1Cc1cccc(Cl)c1Cl (stereo unspecified),x,60*,13,i,x
CCCCNS(=O)(=O)c1ccc2nc(-c3cccnc3)cc(C(=O)NCCCOCC)c2c1,x,0,4,i,0.96
O=[N+]([O-])c1cccc2c3c([nH]c12)CCCC3,x,0,x,i,x
CCC(C(=O)Nc1cc(C)on1)c1ccccc1 (stereo unspecified),70*,x,1,i,0.32
Cc1ccc(C(C[N+](=O)[O-])Sc2ccc(N)cc2)cc1 (stereo unspecified),x,5,x,i,x
CCN(CC)c1ccc(/C=N/NC(=O)c2ccc(Br)o2)cc1,21,x,33*,i,1.4
O=C1Nc2ccccc2N(O)N1c1ccc(S(=O)(=O)N2CCOCC2)cc1,23,x,2,i,0.29
COc1ccc(NS(=O)(=O)c2cc(NC(=O)C3CCCO3)ccc2N2CCCCC2)cc1 (stereo unspecified),-7,2,4,i,0.56
COc1ccc(NC(=O)c2cccc([N+](=O)[O-])c2)cc1,-12,0,1,i,0.17
O=C(N/N=C/c1c[nH]c2ccc(Br)cc12)c1ccc2c(c1)OCO2,x,73*,44*,i,0.043
COC(=O)C1=C(C(=O)OC)[C@@H]2N(Cc3ccccc3)c3ccccc3[C@@]23C[C@@H](C(=O)OC)N(C(=O)c2cccs2)C3=N1,x,-1,x,i,x
Cc1ccc(C)c(N2CC(C(=O)O)CC2=O)c1 (stereo unspecified),x,-1,3,i,0.02
COc1cccc(/C=N/NC(=O)c2csc(-n3nc(C)cc3C(F)(F)F)n2)c1,32,30,43*,i,x
Cc1oc(-c2cccc3ccccc23)nc1CN1CCC[C@H]1CO,x,0,x,i,-1.5
Cc1c(C(=O)C(=O)N2CCCc3ccccc32)c2ccccc2n1C,x,1,30*,i,x
CCOc1cc(-c2cc(-c3ccc(C)o3)nc(N)c2C#N)ccc1O,-29,55*,21,i,0.69
O=c1c2cc(Cl)ccc2nc(-c2ccccc2)n1O,x,0,2,i,2.6
O=C(Nc1nnc(-c2ccccc2Cl)s1)C1CCN(S(=O)(=O)c2ccc(Cl)cc2)CC1,24,0,3,i,x
Cc1nc2sc(C(=O)OC(C)C)c(N)c2c(C)c1C,100*,-3,3,i,0.1
COCCCN(C(C)=O)c1nc(-c2ccc(OC)cc2)cs1,x,0,23*,i,x
NS(=O)(=O)c1cc2c(cc1C(F)(F)F)NC(Cc1ccccc1)NS2(=O)=O (stereo unspecified),23,-3,3,i,x
CC1=C(C#N)C(c2ccccc2)C2=C(N1)c1ccccc1C2=O (stereo unspecified),-121,-4,24*,i,0.09
CCNC(=O)C1CCN(S(=O)(=O)c2ccc(F)cc2)CC1,x,-2,4,i,1.2
c1ccc(-c2[nH]ncc2CN2CCN(Cc3ccc4c(c3)OCO4)CC2)cc1,x,-2,x,i,x
CCN(CC)c1ccc(/C=N/N=C(N)N)c(O)c1,x,77*,7,i,1.6
SMILES,Insulin prom inh,bCat nuc transl,MT stabilize HCS,HSV augment,ROMK mod
O=C(Nc1ccccc1C(=O)O)/C(=C/c1ccc([N+](=O)[O-])cc1)NC(=O)c1ccc(Br)o1,17,-2,3,i,0.43
CCCCOc1ccc(Cc2n[nH]c(=S)n2N)cc1,-28,0,2,i,0.13
Clc1ccc2[nH]c3c(N4CCC5(CC4)OCCO5)ncnc3c2c1,-15,6,10,i,x
Cc1oc(-c2ccccc2F)nc1CN1CCC(C(=O)NC2CCCc3ccccc32)CC1 (stereo unspecified),86*,-2,2,i,x
Cc1ccc(/C=N/NC(=O)C2CC(=O)N(c3ccccc3)C2)s1 (stereo unspecified),35,57*,9,i,x
COCCNc1nnc(SC(C)C(=O)Nc2ccc(-c3nc4ccc(C)cc4s3)cc2)s1 (stereo unspecified),x,0,2,i,x
N#Cc1c(-c2ccccc2)c(-c2ccccc2)nn(CC(=O)NNC(=O)Nc2ccc(Cl)c(Cl)c2)c1=O,32,20,21*,i,0.11
CCCn1c(N)c(C(=O)CSc2nc(C)cs2)c(=O)[nH]c1=O,77*,-2,3,i,x
